pEC50: −log10 of the molar value. The source made the active and inactive calls. The rule behind the calls is not given here.
Tests used:
[1] = Induction of IL6 expression in human HLA-DR(+), CD11c(+) and CD123(-) expressing mDC after 24 hrs by intracellular cytokine staining method; type: functional; set-up: concentration or dose not given beside the values
Outline: (§1)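 PBMCs were stimulated with aqueous compound for 24 h, with GolgiPlug (10 ng/ml) present for the final 6 h. Cells were washed and surface-stained for lineage markers (mDC HLA-DR+ CD11c+ CD123−; pDC HLA-DR+ CD11c− CD123+). They were then permeabilized with Perm/Fix buffer and stained with fluorochrome-conjugated anti-cytokine antibodies for flow cytometry.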

PBMC [2] = assay: Reduction in IFNalpha production in primary human PBMC at >10 uM after 24 hrs by ELISA method; type: functional, cell-based
PBMC [3] = assay: Induction of IFNgamma production in primary human PBMC after 24 hrs by ELISA method; type: functional, cell-based
Toll-like receptor 7 = biological target: T1, Toll-like receptor 7 (Homo sapiens, UniProt Q9NYK1); assay: Activation of human TLR7 expressed in HEK293 cells after 24 hrs by NFkappaB-mediated SEAP reporter gene assay; type: cell-based; conditions: read-out: EC50
T1 sequence (Q9NYK1 whole entry): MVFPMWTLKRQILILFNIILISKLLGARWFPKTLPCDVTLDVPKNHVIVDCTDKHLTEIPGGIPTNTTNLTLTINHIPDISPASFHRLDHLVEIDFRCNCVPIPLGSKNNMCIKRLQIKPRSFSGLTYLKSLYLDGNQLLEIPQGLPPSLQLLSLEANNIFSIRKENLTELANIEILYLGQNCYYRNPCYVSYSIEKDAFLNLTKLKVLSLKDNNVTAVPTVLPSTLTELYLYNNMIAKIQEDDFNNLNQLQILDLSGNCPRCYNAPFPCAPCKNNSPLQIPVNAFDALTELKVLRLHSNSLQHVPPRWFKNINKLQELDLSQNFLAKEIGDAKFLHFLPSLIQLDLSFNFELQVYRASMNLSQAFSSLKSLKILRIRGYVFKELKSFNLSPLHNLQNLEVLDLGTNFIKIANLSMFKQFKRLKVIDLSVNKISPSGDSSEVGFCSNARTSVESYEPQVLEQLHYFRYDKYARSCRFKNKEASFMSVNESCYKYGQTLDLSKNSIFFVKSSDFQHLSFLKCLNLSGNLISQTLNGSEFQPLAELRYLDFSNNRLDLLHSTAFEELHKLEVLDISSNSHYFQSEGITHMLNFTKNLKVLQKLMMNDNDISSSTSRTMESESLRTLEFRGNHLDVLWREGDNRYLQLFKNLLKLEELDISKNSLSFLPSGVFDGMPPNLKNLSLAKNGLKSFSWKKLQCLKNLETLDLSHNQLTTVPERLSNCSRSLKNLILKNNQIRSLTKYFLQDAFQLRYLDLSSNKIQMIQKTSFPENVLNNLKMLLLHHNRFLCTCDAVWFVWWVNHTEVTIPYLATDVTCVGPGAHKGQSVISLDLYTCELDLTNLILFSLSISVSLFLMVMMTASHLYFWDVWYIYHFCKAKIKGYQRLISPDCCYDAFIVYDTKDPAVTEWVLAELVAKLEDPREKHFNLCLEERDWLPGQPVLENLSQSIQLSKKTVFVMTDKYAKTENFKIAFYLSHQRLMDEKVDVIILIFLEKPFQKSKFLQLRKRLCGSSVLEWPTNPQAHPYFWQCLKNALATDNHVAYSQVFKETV
Outline: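 HEK293 cells stably transfected with hTLR7 or hTLR8 plus an NF-kB-driven SEAP reporter were kept in DMEM/10% FBS with selection antibiotics. Aqueous compound formulations were added for 24 h, and supernatant SEAP was read colorimetrically. Points were run in triplicate and averaged. Activity was scaled to the maximum of a reference agonist set at 100%. EC50 was taken from dose-response curves with 95% CI.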

PBMC [4] = assay: Induction of TNFalpha production in primary human PBMC after 24 hrs by ELISA method; type: functional, cell-based
Outline: (§2)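 Ficoll-isolated healthy-donor PBMCs at 0.5 × 10^6 cells/well in RPMI-1640/10% FBS were stimulated 24 h with aqueous compound. Supernatant TNFa was assayed with a […]. Data are from three donors in triplicate, with SEM shown.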

Homo sapiens [5] = species: Homo sapiens; assay: Induction of TNFalpha production in human HLA-DR(+), CD11c(+) and CD123(-) expressing mDC after 24 hrs by intracellular cytokine staining
PBMC [6] = assay: Induction of TNFalpha production in primary human PBMC at 0.001 to 10 uM after 24 hrs by ELISA method; type: functional, cell-based; outline: as §2
PBMC [7] = assay: Induction of IFNalpha production in primary human PBMC at 0.001 to 10 uM after 24 hrs by ELISA method; type: functional, cell-based
Outline: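 Fresh healthy-donor PBMCs were isolated by Ficoll and plated at 0.5 × 10^6 cells/well in RPMI-1640/10% FBS with antibiotics. Aqueous compound formulations were added for 24 h across 0.0001–10 µM. Supernatant IFNa was measured by ELISA. Data are from three donors, each run in triplicate, with SEM shown.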

Homo sapiens [8] = species: Homo sapiens; assay: Induction of TNFalpha production in human HLA-DR(+), CD11c(-) and CD123(+) expressing pDC after 24 hrs by intracellular cytokine staining method; type: functional, cell-based; outline: as §1
Homo sapiens [9] = species: Homo sapiens; assay: Induction of INFalpha production in human HLA-DR(+), CD11c(-) and CD123(+) expressing pDC after 24 hrs by […]; type: functional
Homo sapiens [10] = species: Homo sapiens; assay: Induction of INFalpha production in human HLA-DR(+), CD11c(-) and CD123(+) expressing pDC after 24 hrs by intracellular cytokine staining method; type: functional, cell-based; outline: as §1
Homo sapiens [11] = species: Homo sapiens; assay: Induction of TNFalpha production in human HLA-DR(+), CD11c(+) and CD123(-) expressing mDC after 24 hrs by intracellular cytokine staining method; type: functional, cell-based; outline: as §1
Homo sapiens [12] = species: Homo sapiens; assay: Induction of apoptosis in human HLA-DR(+), CD11c(+) and CD123(-) expressing mDC at 1 nM after 24 hrs by Annexin-V staining method; type: functional
Outline: (§3)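 PBMCs were stimulated for 24 h with compound at doses of 0.01 nM, 1 nM, 100 nM and 10 µM. Cells were phenotyped into mDC (HLA-DR+ CD11c+ CD123−) and pDC (HLA-DR+ CD11c− CD123+) and stained with Annexin-V to read apoptosis by flow cytometry.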

Homo sapiens [13] = species: Homo sapiens; assay: Induction of INFalpha production in human HLA-DR(+), CD11c(+) and CD123(-) expressing mDC after 24 hrs by intracellular cytokine staining method; type: functional, cell-based; outline: as §1
Homo sapiens [14] = species: Homo sapiens; assay: Induction of apoptosis in human HLA-DR(+), CD11c(-) and CD123(+) expressing pDC at 1 nM after 24 hrs by Annexin-V staining method; type: functional; outline: as §3
HEK293 = assay: Toxicity against human TLR8 expressing HEK293 cells after 24 hrs by live/dead fixable aqua staining method; type: cell-based; conditions: hek293, 24 h
Outline: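 HEK293-hTLR8 reporter cells were stimulated with compound for 24 h. Cells were then incubated with Live/Dead fixable Aqua dye for 30 min, washed extensively, and read for viability by flow cytometry.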

Homo sapiens [15] = species: Homo sapiens; assay: Induction of INFalpha production in human HLA-DR(+), CD11c(+) and CD123(-) expressing mDC after 24 hrs by […]; type: functional
Homo sapiens [16] = species: Homo sapiens; assay: Induction of TNFalpha production in human HLA-DR(+), CD11c(-) and CD123(+) expressing pDC after 24 hrs by […]; type: functional
Toll-like receptor 8 = biological target: T2, Toll-like receptor 8 (Homo sapiens, UniProt Q9NR97); assay: Activation of human TLR8 expressed in HEK293 cells after 24 hrs by NFkappaB-mediated SEAP reporter gene assay; type: cell-based; conditions: read-out: EC50
T2 sequence (Q9NR97 whole entry): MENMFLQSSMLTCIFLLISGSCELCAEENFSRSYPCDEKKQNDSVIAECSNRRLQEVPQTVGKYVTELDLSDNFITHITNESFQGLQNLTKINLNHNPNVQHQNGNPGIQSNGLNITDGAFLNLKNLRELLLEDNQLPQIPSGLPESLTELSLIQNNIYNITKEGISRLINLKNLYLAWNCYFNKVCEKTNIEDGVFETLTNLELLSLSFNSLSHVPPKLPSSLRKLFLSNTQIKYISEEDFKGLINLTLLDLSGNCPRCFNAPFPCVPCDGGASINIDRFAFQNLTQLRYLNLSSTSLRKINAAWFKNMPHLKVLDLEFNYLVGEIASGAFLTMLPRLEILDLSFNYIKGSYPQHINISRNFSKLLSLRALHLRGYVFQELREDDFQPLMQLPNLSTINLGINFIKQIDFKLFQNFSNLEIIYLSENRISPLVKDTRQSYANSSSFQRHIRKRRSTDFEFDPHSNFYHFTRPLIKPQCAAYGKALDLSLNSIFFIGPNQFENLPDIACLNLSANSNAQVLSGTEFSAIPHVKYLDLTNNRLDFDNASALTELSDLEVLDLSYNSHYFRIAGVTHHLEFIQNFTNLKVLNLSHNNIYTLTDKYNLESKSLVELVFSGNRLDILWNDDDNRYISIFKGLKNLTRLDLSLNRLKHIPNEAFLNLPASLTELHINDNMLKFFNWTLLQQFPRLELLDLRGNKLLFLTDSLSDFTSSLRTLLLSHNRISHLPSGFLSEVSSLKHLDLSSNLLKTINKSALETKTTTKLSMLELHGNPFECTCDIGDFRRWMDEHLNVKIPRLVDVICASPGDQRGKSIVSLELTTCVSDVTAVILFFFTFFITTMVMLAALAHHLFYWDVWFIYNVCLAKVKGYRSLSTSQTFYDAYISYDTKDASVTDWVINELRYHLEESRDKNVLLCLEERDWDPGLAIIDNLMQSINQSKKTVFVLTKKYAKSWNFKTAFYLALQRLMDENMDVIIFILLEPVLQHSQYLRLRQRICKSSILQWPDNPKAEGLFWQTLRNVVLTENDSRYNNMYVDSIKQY
Outline: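 HEK293 cells stably transfected with hTLR7 or hTLR8 plus an NF-kB-driven SEAP reporter were kept in DMEM/10% FBS with selection antibiotics. Aqueous compound formulations were added for 24 h, and supernatant SEAP was read colorimetrically. Points were run in triplicate and averaged.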

Homo sapiens [17] = species: Homo sapiens; assay: Induction of apoptosis in human HLA-DR(+), CD11c(+) and CD123(-) expressing mDC at 10 uM after 24 hrs by Annexin-V staining method; type: functional; outline: as §3
Homo sapiens [18] = species: Homo sapiens; assay: Induction of apoptosis in human HLA-DR(+), CD11c(-) and CD123(+) expressing pDC at 10 uM after 24 hrs by Annexin-V staining method; type: functional; outline: as §3

pEC50 (Toll-like receptor 7) | pEC50 (Toll-like receptor 8) | Structure (SMILES) | Activity [1] | inhibition (PBMC [2]) | Activity (PBMC [3]) | Activity (PBMC [4]) | Activity (Homo sapiens [5]) | Activity (PBMC [6]) | Activity (PBMC [7]) | Activity (Homo sapiens [8]) | Activity (Homo sapiens [9]) | Activity (Homo sapiens [10]) | Activity (Homo sapiens [11]) | Activity (Homo sapiens [13]) | Activity (HEK293) | Activity (Homo sapiens [15]) | Activity (Homo sapiens [16]) | further results
7.00 | – | CCCCOc1nc(N)c2[nH]c(=O)n(CCCCCC3CCNCC3)c2n1.Cl | 31.5% | Dose-dependent effect | Active | Active | Dose-dependent effect | Dose-dependent effect | Active | Dose-dependent effect | Dose-dependent effect | Dose-dependent effect | Dose-dependent effect | Dose-dependent effect | Toxic | Dose-dependent effect | Dose-dependent effect | Activity (Homo sapiens [12]): inactive; Activity (Homo sapiens [14]): Active
6.64 | 4.54 | CCCCOc1nc(N)c2[nH]c(=O)n(CCCCCCC3CCNCC3)c2n1.Cl | 28.5% | Dose-dependent effect | Active | Active | – | Dose-dependent effect | Active | – | – | – | – | – | – | – | – | –
5.40 | – | CCCCOc1nc(N)c2[nH]c(=O)n(CC3CCNCC3)c2n1.Cl | 2.95% | Dose-dependent effect | inactive | inactive | Dose-dependent effect | – | Active | Dose-dependent effect | Dose-dependent effect | Dose-dependent effect | Dose-dependent effect | Dose-dependent effect | Non-toxic | Dose-dependent effect | Dose-dependent effect | Activity (Homo sapiens [17]): Active; Activity (Homo sapiens [18]): Active
6.21 | 3.59 | CCCCOc1nc(N)c2[nH]c(=O)n(CCCC3CCNCC3)c2n1.Cl | 8.27% | Dose-dependent effect | Active | Active | – | Dose-dependent effect | Active | – | – | – | – | – | Non-toxic | – | – | –

Reference: ChEMBL document CHEMBL3396959, “Structural requirements for TLR7-selective signaling by 9-(4-piperidinylalkyl)-8-oxoadenine derivatives” (Bioorg Med Chem Lett, 2015)
